From ChEMBL document CHEMBL1828592, “Synthesis and anti-microbial activity of some 1- substituted amino-4,6-dimethyl-2-oxo-pyridine-3-carbonitrile derivatives” (2011)
The source made the active and inactive calls. The rule behind the calls is not given here.

What was measured:
Staphylococcus aureus [1] = test: Antibacterial activity against Staphylococcus aureus RCMB 000106 at 10 mg/ml after 24 hrs by diffusion agar technique; assay type: functional; settings: for zone of inhibition at 10000 µg/mL: RCMB 000106, 24 h, read-out: IZ
Procedure, shortened: (§1)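 Agar well diffusion: 24 h bacterial culture pellets (approx. 10^4–10^6 CFU/mL) spread on nutrient agar, pH 7.0. Wells (6 mm) loaded with 100 μL sample at 10 mg/mL in DMSO; DMSO control. Incubated 37 °C, 24 h. Inhibition zone (mm, beyond well) measured three times by caliper and averaged; three runs per strain; mean ± SD.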

Bacillus subtilis [2] = test: Antibacterial activity against Bacillus subtilis RCMB 000107 at 10 mg/ml after 24 hrs by diffusion agar technique; assay type: functional; settings: for zone of inhibition at 10000 µg/mL: RCMB 000107, 24 h, read-out: IZ; procedure, shortened: as §1
Aspergillus fumigatus [3] = test: Antifungal activity against Aspergillus fumigatus RCMB 002003 at 10 mg/ml after 3 to 4 days by agar well diffusion method; assay type: functional; settings: for zone of inhibition at 10000 µg/mL: read-out: IZ
Procedure, shortened: (§2)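 Patient-isolated fungi, purified by single-spore isolation, were grown 3–4 days in Sabouraud dextrose broth to about 10^5 CFU/mL. 0.1 mL was spread on Sabouraud dextrose agar. Wells were sealed at the bottom with 0.8% soft agar and loaded with 100 μL sample (10 mg/mL, DMSO); DMSO was the control. Incubated 30 °C, 3–4 days. Zone read three times by caliper and averaged; mean ± SD.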

Escherichia coli [4] = test: Antibacterial activity against Escherichia coli RCMB 000103 at 10 mg/ml after 24 hrs by diffusion agar technique; assay type: functional; settings: for zone of inhibition at 10000 µg/mL: RCMB 000103, 24 h, read-out: IZ; procedure, shortened: as §1
[5] = test system: Syncephalastrum racemosum; test: Antifungal activity against Syncephalastrum racemosum RCMB 005003 at 10 mg/ml after 3 to 4 days by agar well diffusion method; assay type: functional, organism-based; procedure, shortened: as §2
Geotrichum candidum [6] = test: Antifungal activity against Geotrichum candidum RCMB 052006 at 10 mg/ml after 3 to 4 days by agar well diffusion method; assay type: functional; settings: for zone of inhibition at 10000 µg/mL: read-out: IZ; procedure, shortened: as §2
Candida albicans [7] = test: Antifungal activity against Candida albicans RCMB 005002 at 10 mg/ml after 3 to 4 days by agar well diffusion method; assay type: functional; settings: for zone of inhibition at 10000 µg/mL: read-out: IZ; procedure, shortened: as §2
Pseudomonas aeruginosa [8] = test: Antibacterial activity against Pseudomonas aeruginosa RCMB 000102 at 10 mg/ml after 24 hrs by diffusion agar technique; assay type: functional; procedure, shortened: as §1
Pseudomonas aeruginosa [9] = test: Antibacterial activity against Pseudomonas aeruginosa RCMB 000102 at 30 ug/ml after 24 hrs by diffusion agar technique; assay type: functional; settings: RCMB 000102, 24 h, read-out: IZ
Procedure, shortened: (§3)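 Reference antibiotic tested at 30 μg/mL, 100 μL per 6 mm well in agar diffusion on nutrient agar (pH 7.0) seeded with approx. 10^4–10^6 CFU/mL bacteria. Incubated 37 °C for 24 h. Inhibition zone beyond well diameter (mm) read by caliper in triplicate and averaged; mean ± SD.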

Escherichia coli [10] = test: Antibacterial activity against Escherichia coli RCMB 000103 at 30 ug/ml after 24 hrs by diffusion agar technique; assay type: functional; settings: RCMB 000103, 24 h, read-out: IZ
Procedure, shortened: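 Agar well diffusion on nutrient agar (pH 7.0) spread with centrifuged bacterial pellets from a 24 h culture, about 10^4–10^6 CFU/mL. Wells receive 100 µL of sample in DMSO: tested samples at 10 mg/mL, standard antibiotic at 30 μg/mL, DMSO as control. Incubation is 37 °C for 24 h. Inhibition zone in mm beyond the 6 mm well is measured three times by caliper and averaged. Three runs, mean ± SD.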

Staphylococcus aureus [11] = test: Antibacterial activity against Staphylococcus aureus RCMB 000106 at 30 ug/ml after 24 hrs by diffusion agar technique; assay type: functional; settings: RCMB 000106, 24 h, read-out: IZ; procedure, shortened: as §3
Bacillus subtilis [12] = test: Antibacterial activity against Bacillus subtilis RCMB 000107 at 30 ug/ml after 24 hrs by diffusion agar technique; assay type: functional; settings: RCMB 000107, 24 h, read-out: IZ; procedure, shortened: as §3
Geotrichum candidum [13] = test: Antifungal activity against Geotrichum candidum RCMB 052006 at 30 ug/ml after 3 to 4 days by agar well diffusion method; assay type: functional; settings: read-out: IZ
Procedure, shortened: (§4)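 Reference antifungal tested at 30 μg/mL, 100 μL per well, on Sabouraud dextrose agar spread with 0.1 mL of a fungal culture at about 10^5 CFU/mL. Wells were bottom-sealed with 0.8% soft agar. Incubated 30 °C, 3–4 days. Inhibition zone (mm) measured three times by caliper and averaged; mean ± SD.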

Aspergillus fumigatus [14] = test: Antifungal activity against Aspergillus fumigatus RCMB 002003 at 30 ug/ml after 3 to 4 days by agar well diffusion method; assay type: functional; settings: read-out: IZ; procedure, shortened: as §4
Candida albicans [15] = test: Antifungal activity against Candida albicans RCMB 005002 at 30 ug/ml after 3 to 4 days by agar well diffusion method; assay type: functional; settings: read-out: IZ; procedure, shortened: as §4
[16] = test system: Syncephalastrum racemosum; test: Antifungal activity against Syncephalastrum racemosum RCMB 005003 at 30 ug/ml after 3 to 4 days by agar well diffusion method; assay type: functional; settings: read-out: IZ; procedure, shortened: as §4

| Structure (SMILES) | zone of inhibition at 10000 µg/mL (Staphylococcus aureus [1]) [mm] | zone of inhibition at 10000 µg/mL (Bacillus subtilis [2]) [mm] | zone of inhibition at 10000 µg/mL (Aspergillus fumigatus [3]) [mm] | inhibition zone (IZ) (Escherichia coli [4]) | inhibition zone (IZ) [5] | zone of inhibition at 10000 µg/mL (Geotrichum candidum [6]) [mm] | zone of inhibition at 10000 µg/mL (Candida albicans [7]) [mm] | inhibition zone (IZ) (Pseudomonas aeruginosa [8]) | zone of inhibition at 10000 µg/mL (Escherichia coli [4]) [mm] | also measured |
| --- | --- | --- | --- | --- | --- | --- | --- | --- | --- | --- |
| COc1ccc(-c2cc(-c3cccs3)nc3sc(C(=O)Nn4c(C)cc(C)c(C#N)c4=O)c(N)c23)cc1 | 13 | 14.2 | 11.1 | inactive | inactive | 14 | 10 | inactive |  |  |
| Cc1cc(C)n(N)c(=O)c1C#N | 14 | 17 |  |  | inactive |  |  |  | 22.8 | inhibition zone (IZ) (Aspergillus fumigatus [3]): inactive; inhibition zone (IZ) (Geotrichum candidum [6]): inactive; inhibition zone (IZ) (Candida albicans [7]): inactive; zone of inhibition at 10000 µg/mL (Pseudomonas aeruginosa [8]; RCMB 000102, 24 h, read-out: IZ): 21.4 mm |
| Cc1cc(C)n(/N=C/c2c(C)nn(-c3ccccc3)c2Cl)c(=O)c1C#N |  |  | 10.3 | inactive | inactive | 11.5 | 13.2 | inactive |  | inhibition zone (IZ) (Staphylococcus aureus [1]): inactive; inhibition zone (IZ) (Bacillus subtilis [2]): inactive |
| CN[C@@H]1[C@H](O[C@H]2[C@H](O[C@H]3[C@H](O)[C@@H](O)[C@H](N=C(N)N)[C@@H](O)[C@@H]3N=C(N)N)O[C@@H](C)[C@]2(O)C=O)O[C@@H](CO)[C@H](O)[C@H]1O [STREPTOMYCIN] |  |  |  |  |  |  |  |  |  | zone of inhibition at 30 µg/mL (Pseudomonas aeruginosa [9]): 24 mm; zone of inhibition at 30 µg/mL (Escherichia coli [10]): 25 mm; zone of inhibition at 30 µg/mL (Staphylococcus aureus [11]): 25 mm; zone of inhibition at 30 µg/mL (Bacillus subtilis [12]): 29 mm |
| Cc1ccc2nc(Cl)c(/C=N/n3c(C)cc(C)c(C#N)c3=O)cc2c1 |  |  | 14.5 | inactive | inactive | 13.2 | 12.4 | inactive |  | inhibition zone (IZ) (Staphylococcus aureus [1]): inactive; inhibition zone (IZ) (Bacillus subtilis [2]): inactive |
| Cc1cc(C)n(/N=C/c2ccc(F)cc2)c(=O)c1C#N | 14.9 | 15.2 |  | inactive | inactive |  |  | inactive |  | inhibition zone (IZ) (Aspergillus fumigatus [3]): inactive; inhibition zone (IZ) (Geotrichum candidum [6]): inactive; inhibition zone (IZ) (Candida albicans [7]): inactive |
| Cc1cc(C)n(NC(=S)Nc2ccccc2)c(=O)c1C#N | 15 | 13.5 | 10.2 | inactive | inactive | 12 | 11 | inactive |  |  |
| CCC(C)n1ncn(-c2ccc(N3CCN(c4ccc(OCC5COC(Cn6cncn6)(c6ccc(Cl)cc6Cl)O5)cc4)CC3)cc2)c1=O (configuration not stated) [ITRACONAZOLE] |  |  |  |  |  |  |  |  |  | zone of inhibition at 30 µg/mL (Geotrichum candidum [13]): 27 mm; zone of inhibition at 30 µg/mL (Aspergillus fumigatus [14]): 28 mm; zone of inhibition at 30 µg/mL (Candida albicans [15]): 26 mm; zone of inhibition at 30 µg/mL [16]: 22 mm |
| Cc1cc(C)n(N/C=C(\Nn2c(C)cc(C)c(C#N)c2=O)c2ccccc2)c(=O)c1C#N | 15 | 13.5 | 10 |  | inactive | 12 | 11 | inactive | 11.5 |  |
| Cc1cc(C)n(N2C(=O)c3ccccc3C2=O)c(=O)c1C#N | 24.4 | 25.4 | 19.2 |  | inactive | 21.4 | 18.2 | inactive | 10.8 |  |
